Activity calls are given as the source filed them. The calls are words filed in the database; no cut-off is given here. Some results are limits rather than exact numbers.

Data set [1] concerns the target T1, Autotaxin (Mus musculus, UniProt Q9R1E6). The experiment in a line: Inhibition of mouse ATX-beta using LPC 16:0 as substrate by Amplex Red PLD assay.
In data set [2] the target is T1, Autotaxin. The experiment in a line: Inhibition of mouse ATX-beta using LPC 18:0 as substrate by Amplex Red PLD assay.
A short description of data set [3]: Plasma concentration in BLM-induced C57BL/6 mouse pulmonary fibrosis model at 30 mg/kg, ip qd administered 15 days starting 1 day prior to BLM installation measured 1 hr post last dose by LC-MS/MS method. Format: ADME, organism-based. The method in brief:
(§1)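 Bleomycin-challenged C57BL/6 mice received 30 mg/kg ip daily from day −1 to 14. Blood was taken 1, 3 and 6 h after the last dose into EDTA (pH 8, final 50 mM). It was centrifuged at 2000g for 20 min at 4 °C, and plasma was stored at −80 °C. Plasma drug levels were quantified by LC–MS/MS (ng/mL).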

Data set [4] relates to Mus musculus. The experiment in a line: Antifibrotic activity in BLM-induced C57BL/6 mouse pulmonary fibrosis model assessed as decrease in fibrotic lesions at 30 mg/kg, ip qd administered 15 days starting 1 day prior to BLM installation by hematoxylin/eosin staining-based microscopic method. In kind it is functional, organism-based. The method in brief:
(§2)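 Bleomycin model: mice 8–10 weeks, 0.01 U orotracheal bleomycin on day 0, 30 mg/kg ip daily from day −1 to 14 (PBS/5% Tween 80 vehicle), killed day 15. Lungs were fixed in 10% neutral buffered formalin, paraffin-embedded, cut at 4 μm and H&E-stained. Sections were examined by light microscopy at ×100–×300.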

Data set [5] concerns Mus musculus. The experiment in a line: Antifibrotic activity in BLM-induced C57BL/6 mouse pulmonary fibrosis model assessed as decrease in soluble collagen concentration in bronchoalveolar lavage fluid at 30 mg/kg, ip qd administered 15 days starting 1 day prior to BLM installation by Sirius Red assay. In kind it is functional, organism-based. The method in brief:
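Day-15 BALF from bleomycin-challenged mice given ip drug at 30 mg/kg daily from day −1 to 14. BALF (100 μL) was diluted in 1 mL 0.5 M acetic acid, mixed with an equal volume of Sirius Red (120 μg/mL in 0.5 M acetic acid) and held 30 min at room temperature. After centrifugation, supernatant A540 was read against a rat-tail collagen I standard (0–500 μg/mL).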

Data set [6] deals with Mus musculus. The experiment in a line: Antifibrotic activity in BLM-induced C57BL/6 mouse pulmonary fibrosis model assessed as decrease in inflammatory cell influx in bronchoalveolar lavage fluid at 30 mg/kg, ip qd administered 15 days starting 1 day prior to BLM installation by trypan blue assay relative to control. Format: functional. Also on record: scale not given: the % may be the effect or the level left. The essentials:
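Mice (C57BL/6, 8–10 weeks) had orotracheal bleomycin 0.01 U on day 0 and ip dosing at 30 mg/kg daily from day −1 to 14, n = 10. On day 15, lungs were lavaged 3 × 1 mL 0.9% NaCl. BALF was spun at 1200 rpm for 10 min, and pellet cells were counted with 0.4% trypan blue (×10^5 cells/mL). Means ± SE.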

Data set [7] relates to Mus musculus. The experiment in a line: Antifibrotic activity in BLM-induced C57BL/6 mouse pulmonary fibrosis model assessed as improvement in lung architecture at 30 mg/kg, ip qd administered 15 days starting 1 day prior to BLM installation by hematoxylin/eosin staining-based microscopic method. In kind it is functional, organism-based. The essentials:
as §2

In data set [8] the test system is Plasma. The experiment in a line: Plasma concentration in BLM-induced C57BL/6 mouse pulmonary fibrosis model at 30 mg/kg, ip qd administered 15 days starting 1 day prior to BLM installation measured 3 to 6 hrs post last dose by LC-MS/MS method. Format: ADME, organism-based. The following applies: in vivo. The essentials: as §1
Data set [9] relates to Mus musculus. The experiment in a line: Antifibrotic activity in BLM-induced C57BL/6 mouse pulmonary fibrosis model assessed as decrease in total protein concentration in bronchoalveolar lavage fluid at 30 mg/kg, ip qd administered 15 days starting 1 day prior to BLM installation by Bradford protein assay relative to control. In kind it is functional, organism-based. The essentials:
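BALF total protein was measured after orotracheal bleomycin (0.01 U, day 0) and 30 mg/kg ip daily dosing from day −1 to 14. Lavage was done on day 15 with 3 × 1 mL saline, and the supernatant was stored at −80 °C. OD readings were converted to mg/mL using a BSA standard curve (0–2 mg/mL). Means ± SE, paired t test.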

The test system of data set [10] is Mus musculus. The experiment in a line: Antifibrotic activity in BLM-induced C57BL/6 mouse pulmonary fibrosis model assessed as decrease in ATX activity in bronchoalveolar lavage fluid at 30 mg/kg, ip qd administered 15 days starting 1 day prior to BLM installation by TOOS activity assay. In kind it is functional, organism-based. The method in brief:
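Male and female C57BL/6 mice (8–10 weeks) got 0.01 U bleomycin in 50 μL saline orotracheally on day 0. Dosing was 30 mg/kg ip once daily from day −1 to 14 in PBS/5% Tween 80 (n = 10). Lungs were lavaged three times with 1 mL saline on day 15. BALF lysoPLD activity was measured by TOOS assay (nmol/min/mL). Means ± SE.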

For data set [11], the system named is Mus musculus. The experiment in a line: Antifibrotic activity in BLM-induced C57BL/6 mouse pulmonary fibrosis model assessed as decrease in contiguous fibrotic walls at 30 mg/kg, ip qd administered 15 days starting 1 day prior to BLM installation by hematoxylin/eosin staining-based microscopic method. Format: functional, organism-based. The essentials: as §2

For data set [12], the species on record is Rattus norvegicus. The experiment in a line: animal or person. Conditions: Lewis, po, 4 h, read-out: INH.
Data set [13] deals with T1, Autotaxin. The experiment in a line: Inhibition of recombinant mouse ATX expressed in HEK293 cells using FS3 as substrate preincubated for 15 mins followed by substrate addition measured after 30 mins.
In data set [14] the target is T1, Autotaxin. The experiment in a line: Inhibition of recombinant mouse ATX expressed in HEK293 cells using LPC 17:0 as substrate after 30 mins by LC-MS/MS method.

A word on the IC50: it is the concentration that gives 50% inhibition. As to `COC(=O)[C@H](CCC(=O)NO)NC(=O)CCCCC(=O)Nc1ccccc1`, half-maximal inhibition in data set [1] (IC50) required 0.4 µM.
`O=C(Cc1ccc(NC(=O)CCCCc2ccc(-c3ccccc3)cc2)cc1)NO`: the IC50 in data set [1] was over 5 µM.
`CCCCCCCCc1ccc(C(=O)Nc2ccc(CC(=O)NO)cc2)cc1` registered an IC50 in data set [1] of over 5 µM.
On the same count and under the same terms, in the case of `O=C(Cc1ccc(NC(=O)CCCCNC(=O)c2ccc(F)cc2)cc1)NO` it was over 5 µM; in that of `COC(=O)[C@H](CCCC(=O)NO)NC(=O)CCCCCCc1ccccc1`, over 5 µM.
On the same count and under the same terms, in the case of `COC(=O)[C@H](CCCC(=O)NO)NC(=O)CCCCC(=O)Nc1ccccc1` it was 0.05 µM; in that of `COC(=O)[C@H](CCC(=O)NO)NC(=O)CCCCC(=O)Nc1ccc(OC)cc1`, 4.5 µM.
For the compound `O=C(CCCCC(=O)Nc1ccc(CC(=O)C(F)(F)C(F)(F)F)cc1)Nc1ccccc1`, the IC50 worked out at 3 µM in [1] and 0.5 µM in data set [2].
Regarding `COC(=O)[C@H](CCC(=O)NO)NC(=O)CCCCNC(=O)c1ccccc1`, the IC50 in data set [1] was over 5 µM.
`CCCC[C@@H](CCCC(=O)NO)NC(=O)CCCCC(=O)Nc1ccccc1` showed a concentration at 1 h in data set [3] of 70 ng/mL. In addition, the result in data set [4], in [5], in [7], in data set [9], in data set [10] and in data set [11] was Active. For the same compound, the Activity in data set [6] was 50%. The compound further yielded a Cp in data set [8] of 35 ng/mL.
Compound `COC(=O)[C@H](CCC(=O)NO)NC(=O)CCCCC(=O)Nc1ccc(F)cc1` registered an IC50 in data set [1] of over 5 µM.
Consider `O=C(CCN1CCN(C(=O)OCc2cc(Cl)cc(Cl)c2)CC1)c1ccc2[nH]c(=O)oc2c1`, for which the inhibition in vivo at 30 mg/kg in [12] was over 95%. Also, the IC50 in data set [13] was 0.0028 µM; in [14], 0.0017 µM.
As for `O=C(Cc1ccc(NC(=O)CCCCC(=O)Nc2ccccc2)cc1)NO`, the IC50 in data set [2] turned out to be 0.2 µM.
In data set [1], `CCOc1ccc(NC(=O)CCCCC(=O)N[C@@H](CCC(=O)NO)C(=O)OC)cc1` came in with an IC50 of over 5 µM.
With `O=C(CCCCC(=O)Nc1ccc(B(O)O)cc1)Nc1ccccc1`, the IC50 in data set [1] came to 0.7 µM; in [2], 4 µM.
`CCCCCCCCCC(=O)Nc1ccc(CC(=O)NO)cc1`: the IC50 in data set [1] was over 5 µM.
Same read-out and setting: in the case of `O=C(CC[C@H](NC(=O)CCCCC(=O)Nc1ccccc1)C(=O)NO)NO` it was over 5 µM.
Same read-out and setting: in the case of `O=C(O)Cc1ccc(NC(=O)CCCCC(=O)Nc2ccccc2)cc1` it was over 5 µM.

These data come from ChEMBL document CHEMBL4043308 (J Med Chem, 2018).
